Test results reported in ChEMBL document CHEMBL4428065, “Fulvestrant-3 Boronic Acid (ZB716): An Orally Bioavailable Selective Estrogen Receptor Downregulator (SERD)” (J Med Chem, 2016).
Activity calls are given as the source filed them. The rule behind the calls is not given here.

Experiments:
[1] = molecular target: T1, Estrogen receptor (Homo sapiens) (UniProt P03372); assay: Antagonistic activity at estrogen receptor in human MCF7 cells assessed as suppression of PGR expression 10^-8 to 10^-7 M measured after 48 hrs by real-time PCR analysis; type: cell-based
T1 sequence (whole entry): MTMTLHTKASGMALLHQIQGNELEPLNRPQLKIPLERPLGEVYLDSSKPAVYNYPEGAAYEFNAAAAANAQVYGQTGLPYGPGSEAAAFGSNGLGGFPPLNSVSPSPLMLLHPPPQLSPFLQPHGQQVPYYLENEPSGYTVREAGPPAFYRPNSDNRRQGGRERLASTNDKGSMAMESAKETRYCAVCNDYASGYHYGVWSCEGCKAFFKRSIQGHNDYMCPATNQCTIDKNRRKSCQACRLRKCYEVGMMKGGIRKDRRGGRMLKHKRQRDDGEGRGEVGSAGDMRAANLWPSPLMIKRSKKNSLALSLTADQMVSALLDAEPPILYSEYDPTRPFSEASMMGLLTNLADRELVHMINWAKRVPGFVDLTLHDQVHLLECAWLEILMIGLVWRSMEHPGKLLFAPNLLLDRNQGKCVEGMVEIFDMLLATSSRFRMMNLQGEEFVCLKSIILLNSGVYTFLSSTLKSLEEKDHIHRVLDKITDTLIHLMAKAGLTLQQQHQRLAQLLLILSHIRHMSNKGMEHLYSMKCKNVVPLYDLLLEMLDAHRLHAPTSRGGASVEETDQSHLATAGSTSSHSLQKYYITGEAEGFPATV
Method in brief: (§1)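 MCF-7 cells were seeded in DMEM with 5% FBS, then switched to phenol red-free DMEM with 5% charcoal-stripped FBS for 48 h. They were treated 48 h with vehicle, E2, or test compound + E2. Expression was measured by real-time PCR, with fold change calculated by 2^−ΔΔCt normalized to five reference genes (18S rRNA, HPRT1, RPL13A, GAPDH, ACTB).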

[2] = molecular target: T1, Estrogen receptor (Homo sapiens); assay: Antagonistic activity at estrogen receptor in human MCF7 cells assessed as suppression of EGR3 expression at 10^-8 to 10^-7 M measured after 48 hrs by real-time PCR analysis; type: cell-based; method in brief: as §1
[3] = molecular target: T1, Estrogen receptor (Homo sapiens); assay: Antagonistic activity at estrogen receptor in human MCF7 cells assessed as suppression of PDZK1 expression 10^-8 to 10^-7 M measured after 48 hrs by real-time PCR analysis; type: cell-based; method in brief: as §1
[4] = molecular target: T1, Estrogen receptor (Homo sapiens); assay: Antiestrogenic activity at estrogen receptor in human T47D-KBluc cells assessed as inhibition of estradiol activity by luciferase reporter gene assay relative to estradiol control; type: cell-based
Method in brief: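 T47D-kb-Luc cells stably carry an ERE-driven firefly luciferase. Antagonism was read as inhibition of the signal induced by 0.01 nM estradiol, testing 0.1, 1 and 10 nM. Luminescence was normalized to the estradiol control, run in quadruplicate in at least three separate experiments, and given as mean ± SD.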

[5] = molecular target: T1, Estrogen receptor (Homo sapiens); assay: Antagonistic activity at estrogen receptor in human MCF7 cells assessed as suppression of TFF1 expression 10^-8 to 10^-7 M measured after 48 hrs by real-time PCR analysis; type: cell-based; method in brief: as §1
[6] = molecular target: T1, Estrogen receptor (Homo sapiens); assay: Antagonistic activity at estrogen receptor in human MCF7 cells assessed as suppression of WISP1 expression 10^-8 to 10^-7 M measured after 48 hrs by real-time PCR analysis; type: cell-based; method in brief: as §1
MCF7 [7] = assay: Antiproliferative activity against human MCF7 cells after 5 days by coulter counter analysis; type: functional, cell-based; details: MCF7, 120 h
Method in brief: (§2)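 Cells were plated at 50000/well in 5% FBS phenol red-free DMEM. The tamoxifen-resistant line came from prolonged 4-hydroxytamoxifen exposure of MCF-7. Cells were treated 5 days at six concentrations from 10−10 to 10−5 M, with DMSO vehicle. Viable cells were counted by Coulter counter, survival expressed relative to vehicle, and IC50 taken from dose-response curves.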

T47D [8] = assay: Antiproliferative activity against human T47D cells after 5 days by coulter counter analysis; type: functional, cell-based; details: 120 h
Method in brief: (§3)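 Cells plated at 50000/well in 5% FBS phenol red-free DMEM; treated with six concentrations from 10−10 to 10−5 M for 5 days, DMSO vehicle controls. Viable cells counted by Coulter counter; survival ratio = treated/vehicle viable cells (control 100%). IC50 derived from dose–response curves. Cultures at 37 °C, 5% CO2.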

MCF7 [9] = assay: Antiproliferative activity against human tamoxifen-resistant MCF7 cells after 5 days by coulter counter analysis; type: functional, cell-based; details: MCF7, 120 h; method in brief: as §2
T47D [10] = assay: Antiproliferative activity against human tamoxifen-resistant T47D cells over-expressing PKC-alpha after 5 days by coulter counter analysis; type: functional, cell-based; details: 120 h; method in brief: as §3
Estrogen receptor [11] = molecular target: T2, Estrogen receptor (Homo sapiens, UniProt P03372); assay: Displacement of fluoromone ligand from recombinant ER-alpha (unknown origin) by LanthaScreen TR-FRET assay
T2 sequence (P03372 whole entry): T1 sequence (whole entry)
Method in brief: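 Competitive TR-FRET binding with recombinant ERα, in which test compound displaces a fluormone tracer. Six to ten concentrations spanning the IC50 were tested in quadruplicate, and IC50 was taken from the competition curves.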

[12] = molecular target: T1, Estrogen receptor (Homo sapiens); assay: (§4) Downregulation of ER-alpha expression in human T47D cells measured after 5 days by Western blot analysis; type: cell-based
Estrogen receptor [13] = molecular target: T2, Estrogen receptor; assay: as §4; type: cell-based
[14] = molecular target: T1, Estrogen receptor (Homo sapiens); assay: (§5) Downregulation of ER-alpha expression in human tamoxifen-resistant T47D cells over-expressing PKC-alpha measured after 5 days by Western blot analysis; type: cell-based
Estrogen receptor [15] = molecular target: T2, Estrogen receptor; assay: as §5; type: cell-based
[16] = Half life in C57BL/6 mouse at 8.3 mg/kg administered through oral gavage by HPLC-MS/MS analysis; type: ADME, organism-based; details: in vivo
Method in brief: (§6)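 Female C57BL/6 mice, n = 5, given a single 8.3 mg/kg oral gavage in PBS/ethanol. Orbital sinus blood was drawn into EDTA at 1, 3, 6, 24 and 48 h, with each group sampled once. Analysis by UPLC-MS/MS on a C18 column with a water/acetonitrile 0.05% formic acid gradient.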

[17] = Cmax in C57BL/6 mouse at 8.3 mg/kg administered through oral gavage by HPLC-MS/MS analysis; type: ADME, organism-based; parameters: dose 8.3 mg/kg, route oral; details: in vivo; method in brief: as §6
[18] = AUC in C57BL/6 mouse at 8.3 mg/kg administered through oral gavage by HPLC-MS/MS analysis; type: ADME, organism-based; details: in vivo; method in brief: as §6
[19] = Half life in C57BL/6 mouse at 8.3 mg/kg, sc by HPLC-MS/MS analysis; type: ADME, organism-based; details: in vivo
[20] = Cmax in C57BL/6 mouse at 8.3 mg/kg, sc by HPLC-MS/MS analysis; type: ADME, organism-based; parameters: dose 8.3 mg/kg, route subcutaneous; details: in vivo
[21] = AUC in C57BL/6 mouse at 8.3 mg/kg, sc by HPLC-MS/MS analysis; type: ADME, organism-based; details: in vivo

| Compound | inhibition [4] | IC50 (MCF7 [7]) [nM] | IC50 (T47D [8]) [nM] | IC50 (MCF7 [9]) [nM] | IC50 (T47D [10]) [nM] | inhibition [12] | inhibition [14] | other results |
| --- | --- | --- | --- | --- | --- | --- | --- | --- |
| C[C@]12CC[C@@H]3c4ccc(B(O)O)cc4C[C@@H](CCCCCCCCC[S+]([O-])CCCC(F)(F)C(F)(F)F)[C@H]3[C@@H]1CC[C@@H]2O (stereo not given in full) [ZB-716] | Dose-dependent effect | 3.2 | 6.1 | 69 | 37 | Dose-dependent effect | Dose-dependent effect | inhibition [1]: Active; inhibition [2]: Active; inhibition [3]: Active; inhibition [5]: Active; inhibition [6]: Active; IC50 (Estrogen receptor [11]): 4.1 nM; IC50 (Estrogen receptor [13]): 7.8 nM; IC50 (Estrogen receptor [15]): 12.7 nM; t1/2 [16]: 23.5 h; Cmax [17]: 169.8 ng/mL; AUC [18]: 2547.1 ng·h/mL |
| CC/C(=C(\c1ccc(O)cc1)c1ccc(OCCN(C)C)cc1)c1ccccc1 [AFIMOXIFENE] | – | – | 24 | – | 540 | – | – | – |
| C[C@]12CC[C@@H]3c4ccc(O)cc4C[C@@H](CCCCCCCCC[S+]([O-])CCCC(F)(F)C(F)(F)F)[C@H]3[C@@H]1CC[C@@H]2O (stereo not given in full) [FULVESTRANT] | Dose-dependent effect | 1.5 | 1.2 | 44 | 42 | Dose-dependent effect | Dose-dependent effect | half-life [19]: 14 h; Cmax [20]: 15.2 ng/mL; AUC [21]: 158 ng·h/mL |
